Reference: ChEMBL document CHEMBL1152757, “Stereoselective synthesis and biological evaluation of syn-1-amino-3-[18F]fluorocyclobutyl-1-carboxylic acid as a potential positron emission tomography brain tumor imaging agent” (Bioorg Med Chem, 2009)

Columns and labels:
[1] = tested on: Brain; assay: Biodistribution in brain of rat 9L cells implanted Fischer rat at 15 to 30 uCi, iv after 120 mins by gamma-counter; format: ADME, organism-based; conditions: in vivo, 2 h
How it was run: (§1)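 Male Fischer 344 rats (125-175 g) implanted intracranially by stereotactic injection of 5 × 10^4 9L gliosarcoma cells. Used 10-12 days after implantation. Tracer given into the tail vein at 15-30 µCi in 0.1-0.3 mL sterile saline. Groups of 4 were sacrificed at 15, 30, 60 and 120 min. Tissues were weighed and gamma-counted against dose standards, and counts decay-corrected to %ID/g (mean ± SD). One-way ANOVA.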

[2] = tested on: Spleen; assay: Biodistribution in spleen of rat 9L cells implanted Fischer rat at 15 to 30 uCi, iv after 15 mins by gamma-counter; format: ADME, organism-based; conditions: in vivo, 0.25 h; how it was run: as §1
[3] = tested on: Blood; assay: Biodistribution in blood of rat 9L cells implanted Fischer rat at 15 to 30 uCi, iv after 60 mins by gamma-counter; format: ADME, organism-based; conditions: in vivo, 1 h; how it was run: as §1
[4] = tested on: Liver; assay: Biodistribution in liver of rat 9L cells implanted Fischer rat at 15 to 30 uCi, iv after 15 mins by gamma-counter; format: ADME, organism-based; conditions: in vivo, 0.25 h; how it was run: as §1
[5] = tested on: Muscle tissue; assay: Biodistribution in muscle of rat 9L cells implanted Fischer rat at 15 to 30 uCi, iv after 30 mins by gamma-counter; format: ADME, organism-based; conditions: in vivo, 0.5 h; how it was run: as §1
[6] = tested on: Spleen; assay: Biodistribution in spleen of rat 9L cells implanted Fischer rat at 15 to 30 uCi, iv after 60 mins by gamma-counter; format: ADME, organism-based; conditions: in vivo, 1 h; how it was run: as §1
[7] = Biodistribution in tumor of rat 9L cells implanted Fischer rat at 15 to 30 uCi, iv after 30 mins by gamma-counter; format: ADME, organism-based, Neoplasm; conditions: in vivo, 0.5 h; how it was run: as §1
[8] = tested on: Kidney; assay: Biodistribution in kidney of rat 9L cells implanted Fischer rat at 15 to 30 uCi, iv after 30 mins by gamma-counter; format: ADME, organism-based; conditions: in vivo, 0.5 h; how it was run: as §1
[9] = Ratio of drug level from tumor to brain of rat 9L cells implanted Fischer rat at 15 to 30 uCi, iv after 15 mins by gamma-counter; format: ADME, organism-based; conditions: in vivo, 0.25 h
How it was run: (§2)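 Male Fischer 344 rats (125-175 g) received intracranial implants of 9L cells (5 × 10^4 cells) and were used 10-12 days later. Tracer was given by tail vein at 15-30 µCi in 0.1-0.3 mL sterile saline. Groups of 4 were killed at each time point. Tissues were weighed and gamma counted against dose standards with decay correction, giving %ID/g (mean). The ratio is tumor %ID/g over normal brain %ID/g.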

[10] = tested on: Heart; assay: Biodistribution in heart of rat 9L cells implanted Fischer rat at 15 to 30 uCi, iv after 60 mins by gamma-counter; format: ADME, organism-based; conditions: in vivo, 1 h; how it was run: as §1
[11] = tested on: Spleen; assay: Biodistribution in spleen of rat 9L cells implanted Fischer rat at 15 to 30 uCi, iv after 30 mins by gamma-counter; format: ADME, organism-based; conditions: in vivo, 0.5 h; how it was run: as §1
[12] = Biodistribution in tumor of rat 9L cells implanted Fischer rat at 15 to 30 uCi, iv after 60 mins by gamma-counter; format: ADME, organism-based, Neoplasm; conditions: in vivo, 1 h; how it was run: as §1
[13] = tested on: Bone; assay: Biodistribution in bone of rat 9L cells implanted Fischer rat at 15 to 30 uCi, iv after 60 mins by gamma-counter; format: ADME, organism-based, Bone element; conditions: in vivo, 1 h; how it was run: as §1
[14] = tested on: Lung; assay: Biodistribution in lung of rat 9L cells implanted Fischer rat at 15 to 30 uCi, iv after 120 mins by gamma-counter; format: ADME, organism-based; conditions: in vivo, 2 h; how it was run: as §1
[15] = Ratio of drug level from tumor to brain of rat 9L cells implanted Fischer rat at 15 to 30 uCi, iv after 60 mins by gamma-counter; format: ADME, organism-based; conditions: in vivo, 1 h; how it was run: as §2
[16] = tested on: Lung; assay: Biodistribution in lung of rat 9L cells implanted Fischer rat at 15 to 30 uCi, iv after 15 mins by gamma-counter; format: ADME, organism-based; conditions: in vivo, 0.25 h; how it was run: as §1
[17] = tested on: Brain; assay: Biodistribution in brain of rat 9L cells implanted Fischer rat at 15 to 30 uCi, iv after 30 mins by gamma-counter; format: ADME, organism-based; conditions: in vivo, 0.5 h; how it was run: as §1
[18] = tested on: Muscle tissue; assay: Biodistribution in muscle of rat 9L cells implanted Fischer rat at 15 to 30 uCi, iv after 15 mins by gamma-counter; format: ADME, organism-based; conditions: in vivo, 0.25 h; how it was run: as §1
[19] = tested on: Kidney; assay: Biodistribution in kidney of rat 9L cells implanted Fischer rat at 15 to 30 uCi, iv after 120 mins by gamma-counter; format: ADME, organism-based; conditions: in vivo, 2 h; how it was run: as §1
[20] = tested on: Muscle tissue; assay: Biodistribution in muscle of rat 9L cells implanted Fischer rat at 15 to 30 uCi, iv after 120 mins by gamma-counter; format: ADME, organism-based; conditions: in vivo, 2 h; how it was run: as §1
[21] = Biodistribution in testis of rat 9L cells implanted Fischer rat at 15 to 30 uCi, iv after 15 mins by gamma-counter; format: ADME, organism-based; conditions: in vivo, 0.25 h; how it was run: as §1
[22] = tested on: Pancreas; assay: Biodistribution in pancreas of rat 9L cells implanted Fischer rat at 15 to 30 uCi, iv after 120 mins by gamma-counter; format: ADME, organism-based; conditions: in vivo, 2 h; how it was run: as §1
[23] = tested on: Bone; assay: Biodistribution in bone of rat 9L cells implanted Fischer rat at 15 to 30 uCi, iv after 30 mins by gamma-counter; format: ADME, organism-based, Bone element; conditions: in vivo, 0.5 h; how it was run: as §1
[24] = tested on: Kidney; assay: Biodistribution in kidney of rat 9L cells implanted Fischer rat at 15 to 30 uCi, iv after 60 mins by gamma-counter; format: ADME, organism-based; conditions: in vivo, 1 h; how it was run: as §1
[25] = tested on: Heart; assay: Biodistribution in heart of rat 9L cells implanted Fischer rat at 15 to 30 uCi, iv after 30 mins by gamma-counter; format: ADME, organism-based; conditions: in vivo, 0.5 h; how it was run: as §1
[26] = tested on: Blood; assay: Biodistribution in blood of rat 9L cells implanted Fischer rat at 15 to 30 uCi, iv after 120 mins by gamma-counter; format: ADME, organism-based; conditions: in vivo, 2 h; how it was run: as §1

Question: With N[C@]1(C(=O)O)C[C@H]([18F])C1 as the molecule, how does the Drug uptake [1] read?
Answer: The Drug uptake was 0.25 % ID/g.

Question: And the Drug uptake [2]?
Answer: The Drug uptake was 0.68 % ID/g.

Question: And the Drug uptake [3]?
Answer: Its Drug uptake is 0.32 % ID/g.

Question: What about the Drug uptake [4] of the same molecule?
Answer: The Drug uptake was 0.73 % ID/g.

Question: And the Drug uptake [5]?
Answer: The Drug uptake was 0.43 % ID/g.

Question: And the Drug uptake [6]?
Answer: The Drug uptake was 0.52 % ID/g.

Question: And the Drug uptake [7]?
Answer: Its Drug uptake is 2.1 % ID/g.

Question: What about the Drug uptake [8] of the same molecule?
Answer: Its Drug uptake is 0.8 % ID/g.

Question: And the Ratio [9]?
Answer: The Ratio was 7.2.

Question: And the Drug uptake [10]?
Answer: The Drug uptake was 0.38 % ID/g.

Question: What about the Drug uptake [11] of the same molecule?
Answer: The Drug uptake was 0.61 % ID/g.

Question: What about the Drug uptake [12] of the same molecule?
Answer: The Drug uptake was 1.48 % ID/g.

Question: What about the Drug uptake [13] of the same molecule?
Answer: Its Drug uptake is 0.28 % ID/g.

Question: And the Drug uptake [14]?
Answer: The Drug uptake was 0.48 % ID/g.

Question: What about the Ratio [15] of the same molecule?
Answer: The Ratio was 7.6.

Question: What about the Drug uptake [16] of the same molecule?
Answer: Its Drug uptake is 0.4 % ID/g.

Question: What about the Drug uptake [17] of the same molecule?
Answer: The Drug uptake was 0.18 % ID/g.

Question: What about the Drug uptake [18] of the same molecule?
Answer: Its Drug uptake is 0.35 % ID/g.

Question: And the Drug uptake [19]?
Answer: The Drug uptake was 0.56 % ID/g.

Question: What about the Drug uptake [20] of the same molecule?
Answer: The Drug uptake was 0.39 % ID/g.

Question: What about the Drug uptake [21] of the same molecule?
Answer: The Drug uptake was 0.17 % ID/g.

Question: What about the Drug uptake [22] of the same molecule?
Answer: Its Drug uptake is 2.78 % ID/g.

Question: And the Drug uptake [23]?
Answer: The Drug uptake was 0.26 % ID/g.

Question: And the Drug uptake [24]?
Answer: Its Drug uptake is 0.7 % ID/g.

Question: What about the Drug uptake [25] of the same molecule?
Answer: The Drug uptake was 0.47 % ID/g.

Question: And the Drug uptake [26]?
Answer: The Drug uptake was 0.26 % ID/g.
